Measured values as given in ChEMBL document CHEMBL4052832, “Selective Inhibitors of Human Neuraminidase 3” (J Med Chem, 2018).
Converted amounts (≈) assume the structure as drawn. Values belong to the compound of their own block, whether it stands above or below them. The source made the active and inactive calls. No cut-off for these calls is given here.

What was measured:
Sialidase-3 [1] = target: T1, Sialidase-3 (Homo sapiens, UniProt Q9UQ49); experiment: Inhibition of human N-terminal MBP-fused NEU3 expressed in Escherichia coli using GM3 as substrate preincubated for 15 mins followed by substrate addition measured after 30 mins by fluorescence based assay
T1 sequence (Q9UQ49 whole entry): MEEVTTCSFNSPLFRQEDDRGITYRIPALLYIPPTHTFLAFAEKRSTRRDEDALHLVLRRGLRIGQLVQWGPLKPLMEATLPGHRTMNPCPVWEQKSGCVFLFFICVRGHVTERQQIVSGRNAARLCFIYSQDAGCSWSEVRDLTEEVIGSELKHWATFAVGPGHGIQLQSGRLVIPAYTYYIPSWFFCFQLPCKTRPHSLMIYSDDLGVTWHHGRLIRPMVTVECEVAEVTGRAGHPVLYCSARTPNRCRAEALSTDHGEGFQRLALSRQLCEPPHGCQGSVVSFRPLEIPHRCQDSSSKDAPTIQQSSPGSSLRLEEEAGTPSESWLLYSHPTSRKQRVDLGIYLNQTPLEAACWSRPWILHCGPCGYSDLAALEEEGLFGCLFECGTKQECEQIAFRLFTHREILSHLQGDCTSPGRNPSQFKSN
In short: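 GM3 hydrolysis in 0.1 M sodium acetate pH 4.5. Serially diluted inhibitors preincubated with enzyme 15 min at 0 °C, then GM3 added to 500 μM for 30 min at 37 °C. Quenched with fresh 0.2 M sodium borate pH 10.2, then malononitrile added to form a fluorescent adduct with freed sialic acid; ex 357/em 434 nm.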

Sialidase-1 [2] = target: T2, Sialidase-1 (Homo sapiens, UniProt Q99519); experiment: Inhibition of human CathA-IRES-6His-tagged NEU1 expressed in HEK293T cells using 4MU-NANA as substrate preincubated for 15 mins followed by substrate addition measured after 30 mins by fluorescence based assay; format: cell-based, HEK-293T
[3] = target: Sialidase NEU3/NEU4 (Mus musculus) (UniProt Q9JMH7+Q8BZL1); experiment: Inhibition of NEU3/NEU4 in NEU1 knockout C57BL6 mouse brain homogenate assessed as residual activity using 4MU-NANA as substrate after 30 mins relative to control
Sialidase NEU3/NEU4 (Mus musculus), sequence (Q8BZL1 whole entry, looked up): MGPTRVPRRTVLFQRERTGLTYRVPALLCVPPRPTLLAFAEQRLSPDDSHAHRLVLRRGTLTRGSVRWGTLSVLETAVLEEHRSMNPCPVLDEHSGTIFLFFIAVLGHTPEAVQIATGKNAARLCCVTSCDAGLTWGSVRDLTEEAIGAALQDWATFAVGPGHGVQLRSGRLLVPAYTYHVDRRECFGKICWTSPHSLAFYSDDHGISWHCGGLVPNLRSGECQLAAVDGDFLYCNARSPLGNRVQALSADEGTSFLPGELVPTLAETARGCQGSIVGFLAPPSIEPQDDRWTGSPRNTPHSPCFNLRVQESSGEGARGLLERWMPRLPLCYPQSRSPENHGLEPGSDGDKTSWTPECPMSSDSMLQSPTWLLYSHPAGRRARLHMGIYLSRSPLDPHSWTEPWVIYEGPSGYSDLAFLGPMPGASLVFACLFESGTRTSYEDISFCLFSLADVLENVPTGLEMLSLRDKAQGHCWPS
Sialidase NEU3/NEU4 (Mus musculus), sequence (Q9JMH7 whole entry, looked up): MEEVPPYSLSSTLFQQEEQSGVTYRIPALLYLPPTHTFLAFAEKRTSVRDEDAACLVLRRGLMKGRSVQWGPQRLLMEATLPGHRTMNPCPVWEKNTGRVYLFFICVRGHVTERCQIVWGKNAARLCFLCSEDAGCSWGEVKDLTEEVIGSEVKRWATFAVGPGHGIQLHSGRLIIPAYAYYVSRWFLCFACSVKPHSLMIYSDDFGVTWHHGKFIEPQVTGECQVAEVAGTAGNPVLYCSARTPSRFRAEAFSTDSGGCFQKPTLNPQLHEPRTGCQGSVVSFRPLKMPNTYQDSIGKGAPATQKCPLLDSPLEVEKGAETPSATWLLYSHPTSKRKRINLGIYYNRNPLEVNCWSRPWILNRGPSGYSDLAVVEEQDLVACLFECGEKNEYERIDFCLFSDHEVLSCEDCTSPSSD
In short: (§1)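 Brains from 12-week-old WT, neu1−/−, neu3−/− or neu3−/−neu4−/− mice, snap-frozen and homogenized in water; protein by Bradford. Acidic neuraminidase assayed at pH 4.6 using homogenate equal to 300 μg protein, inhibitor 0–150 μM and 200 μM 4MU-NANA, 37 °C for 30 min. Stopped with 0.4 M glycine pH 10.5. Activity relative to no-inhibitor, mean ± SD of 6–12 experiments.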

[4] = target: Sialidase-1 (Mus musculus) (UniProt O35657); experiment: Inhibition of NEU1 in C57BL6 mouse brain homogenate assessed as residual activity at 10 uM using 4MU-NANA as substrate after 30 mins relative to control; in short: as §1
[5] = target: Sialidase-1 (Mus musculus) (UniProt O35657); experiment: Inhibition of NEU1 in NEU3/NEU4 double knockout C57BL6 mouse brain homogenate up to 150 uM using 4MU-NANA as substrate after 30 mins; in short: as §1
[6] = Octanol-water partition coefficient, log D of compound at pH 7.4 at 10 uM after 2 hrs by LC-MS based shake flask analysis; format: physicochemical
In short: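 Shake-flask log D at pH 7.4. Octanol and 0.1 M Tris-HCl pH 7.4, mutually saturated. Compound at 10 μM in buffer with 0.1% DMSO, at two octanol:buffer ratios, each in triplicate.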

Sialidase-3 [7] = target: T1, Sialidase-3; experiment: Inhibition of human N-terminal MBP-fused NEU3 expressed in Escherichia coli using 4MU-NANA as substrate preincubated for 15 mins followed by substrate addition measured after 30 mins by fluorescence based assay
Sialidase-1 [8] = target: T2, Sialidase-1; experiment: Inhibition of human CathA-IRES-6His-tagged NEU1 expressed in HEK293T cells using 4MU-NANA as substrate preincubated for 15 mins followed by substrate addition measured every minute for 30 mins by fluorescence based assay; format: cell-based; conditions: hek-293t
In short: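 Ki determination. Enzyme preincubated with serially diluted inhibitor 15 min at 0 °C, then serial 4MU-NANA concentrations added.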

Sialidase-3 [9] = target: T1, Sialidase-3; experiment: Inhibition of human N-terminal MBP-fused NEU3 expressed in Escherichia coli using 4MU-NANA as substrate preincubated for 15 mins followed by substrate addition measured every minute for 30 mins by fluorescence based assay
[10] = Kinetic solubility of compound in 0.9% NaCl at 10 mM incubated in supersonic bath for 30 mins measured after 24 hrs by LC-MS analysis; format: physicochemical; conditions: read-out: Kinetic_solubility
In short: (§2)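 Kinetic solubility. 10 mM DMSO stock diluted 1:100 into 0.1 M Tris-HCl pH 7.4, Prisma HT buffer, or 0.9% NaCl in water (final 1% DMSO). Sonicated 30 min at 25 °C, equilibrated 24 h at 25 °C, filtered (0.2 μm), diluted in MeOH and analysed by LC-MS. Single measurements.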

[11] = Kinetic solubility of compound in Tris-HCl buffer at pH 7.4 at 10 mM incubated in supersonic bath for 30 mins measured after 24 hrs by LC-MS analysis; format: physicochemical; in short: as §2
[12] = Kinetic solubility of compound in Prisma HT 6.5 buffer at pH 7.4 at 10 mM incubated in supersonic bath for 30 mins measured after 24 hrs by LC-MS analysis; format: physicochemical; conditions: pH 6.5, in the assay text read “at pH 6.5” for “at pH 7.4”, read-out: Kinetic_solubility; in short: as §2
Sialidase-4 = target: T3, Sialidase-4 (Homo sapiens, UniProt Q8WWR8); experiment: Inhibition of human N-terminal MBP-fused NEU4 expressed in Escherichia coli using 4MU-NANA as substrate preincubated for 15 mins followed by substrate addition measured after 30 mins by fluorescence based assay
T3 sequence (Q8WWR8 whole entry): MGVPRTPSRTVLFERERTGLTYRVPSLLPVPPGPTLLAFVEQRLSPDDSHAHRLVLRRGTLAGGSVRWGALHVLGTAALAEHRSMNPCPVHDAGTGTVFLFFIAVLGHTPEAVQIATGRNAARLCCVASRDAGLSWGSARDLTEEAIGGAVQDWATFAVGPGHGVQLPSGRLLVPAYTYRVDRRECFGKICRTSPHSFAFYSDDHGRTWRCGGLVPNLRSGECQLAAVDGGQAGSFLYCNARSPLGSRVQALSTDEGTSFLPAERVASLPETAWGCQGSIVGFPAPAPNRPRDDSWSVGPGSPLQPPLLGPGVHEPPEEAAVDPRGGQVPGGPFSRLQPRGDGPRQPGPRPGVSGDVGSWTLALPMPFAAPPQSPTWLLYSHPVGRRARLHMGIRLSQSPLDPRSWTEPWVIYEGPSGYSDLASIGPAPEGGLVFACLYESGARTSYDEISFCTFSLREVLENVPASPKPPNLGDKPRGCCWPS

Structure (SMILES): CC(=O)N[C@H]1[C@H]([C@H](O)[C@H](O)Cn2cc(-c3ccc(C(=O)O)cc3)nn2)OC(C(=O)O)=C[C@@H]1NC(=O)NCCC(=O)O
IC50 (Sialidase-1 [2]): > 500 µM
IC50 (Sialidase-3 [7]): > 500 µM

Structure (SMILES): CC(=O)N[C@H]1[C@H]([C@H](O)[C@H](O)Cn2cc(-c3ccc(C(=O)O)cc3)nn2)OC(C(=O)O)=C[C@@H]1NC(=N)N
IC50 (Sialidase-1 [2]): > 500 µM
IC50 (Sialidase-4): 24 µM
IC50 (Sialidase-3 [7]): 0.61 µM

Structure (SMILES): CC(=O)N[C@H]1[C@H]([C@H](O)[C@H](O)Cn2cc(-c3ccc(C(=O)O)cc3)nn2)OC(C(=O)O)=C[C@@H]1N=[N+]=[N-]
IC50 (Sialidase-1 [2]): > 500 µM

Structure (SMILES): CC(=O)N[C@H]1[C@H]([C@H](O)[C@H](O)CO)OC(C(=O)O)=C[C@@H]1NC(=N)N [ZANAMIVIR]
IC50 (Sialidase-1 [2]): > 500 µM
Ki (Sialidase-1 [8]): Not Active

Structure (SMILES): CC(=O)N[C@H]1[C@H]([C@H](O)[C@H](O)Cn2cc(-c3ccc(CO)cc3)nn2)OC(C(=O)O)=C[C@@H]1O
logD at 2 h, 10 µM [6]: < -1.5

Other lines, results leading:

IC50 (Sialidase-3 [1]): 3.8 µM
IC50 (Sialidase-1 [2]): > 500 µM
Activity [3]: 60%
Activity [4]: 85%
inhibition [5]: inactive
logD at 2 h, 10 µM [6]: 1.2
IC50 (Sialidase-3 [7]): 0.58 µM
Ki (Sialidase-1 [8]): Not Active
Ki (Sialidase-3 [9]): 0.32 µM
Structure (SMILES): CC(=O)N[C@H]1[C@H]([C@H](O)[C@H](O)Cn2cc(-c3ccc(-c4ccccc4)cc3)nn2)OC(C(=O)O)=C[C@@H]1NC(=N)N

solubility kinetic at 24 h, 10000 µM [10]: > 1 µg/mL
Kinetic_solubility ([11]; buffer, pH 7.4, 10000 µM): 1.5 µg/mL
logD at 2 h, 10 µM [6]: 2.3
solubility kinetic at 24 h, 10000 µM [12]: > 1 µg/mL
Structure (SMILES): COC(=O)C1=C[C@H](O)[C@@H](NC(C)=O)[C@H]([C@H](O)[C@H](O)Cn2cc(-c3ccc(-c4ccccc4)cc3)nn2)O1

solubility kinetic at 24 h, 10000 µM [10]: 2.4 µg/mL (≈ 4.47 µM)
solubility kinetic at 24 h, 10000 µM ([11]; Tris-HCl buffer, pH 7.4, read-out: Kinetic_solubility): 2.8 µg/mL (≈ 5.22 µM)
solubility kinetic at 24 h, 10000 µM [12]: 1.7 µg/mL (≈ 3.17 µM)
Structure (SMILES): CCCOC(=O)C1=C[C@H](O)[C@@H](NC(C)=O)[C@H]([C@H](O)[C@H](O)Cn2cc(-c3ccc(-c4ccccc4)cc3)nn2)O1
